From ChEMBL document CHEMBL1124844, “Synthesis and biological activities of novel 5-(2-acylethynyl)uracils” (J Med Chem, 1990)

Experiments:
CCRF-CEM [1] = experiment: (§1) Effect on CCRF-CEM cells in culture; assay type: functional, cell-based; conditions: Homo sapiens
Outline: (§2)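 Murine L1210/0 leukemia and human CCRF-CEM lymphoblastoid cells incubated at 37 °C for 48 h over a range of compound concentrations. Growth inhibition read as IC50 (μM).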

[2] = Drug evaluation at the dose of 20 mg/kg by calculating fluid weight; 0.8/2; assay type: functional, Mus musculus
Outline: (§3)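 EAC cells drawn from Swiss mouse bearing a 10–20 day tumor, diluted and counted; Swiss mice (18–20 g) inoculated ip with 1 × 10⁶ cells in 0.2 mL on day 0. Dosing ip once daily on days 1–7, in normal saline with 10% propylene glycol; controls given vehicle. Five animals per dose group. Tumor cell counts and ascitic fluid weight compared, treated (T) vs control (C).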

[3] = Drug evaluation at the dose of 20 mg/kg by counting the average ascites cells number; 35/150; assay type: functional, Mus musculus; outline: as §3
[4] = Effect on the survival of mice bearing ascites tumor in percent controls at the dose of 140 mg/kg; assay type: functional, Mus musculus
Outline: (§4)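 Swiss mice inoculated ip with 1 × 10⁶ EAC cells, then treated ip with compound in saline/10% propylene glycol, single dose or 7 daily doses, starting 24 h later. Five mice per dose; vehicle controls. Treated median survival time expressed as percent of control; >125 counted active.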

[5] = Effect on the survival of mice bearing ascites tumor at the dose of 210 mg/kg; assay type: functional, Mus musculus
Outline: (§5)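 Swiss mice (18–20 g) inoculated ip on day 0 with 1 × 10⁶ EAC cells drawn from a 10–20 day donor tumor. Compounds homogenized in normal saline with 10% propylene glycol and given ip starting 24 h later, as single dose or daily for 7 days. Five mice per dose; vehicle-only controls. Survival read as median survival time (days).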

[6] = Effect on the survival of mice bearing ascites tumor at the dose of 30 mg/kg; assay type: functional, Mus musculus; outline: as §5
[7] = Effect on the survival of mice bearing ascites tumor in percent controls at the dose of 20 mg/kg; assay type: functional, Mus musculus; outline: as §4
[8] = Effect on the survival of mice bearing ascites tumor in percent controls at the dose of 210 mg/kg; assay type: functional, Mus musculus; outline: as §4
[9] = Effect on the survival of mice bearing ascites tumor in percent controls at the dose of 30 mg/kg; assay type: functional, Mus musculus; outline: as §4
[10] = Effect on the survival of mice bearing ascites tumor in extremes treated at the dose of 140 mg/kg; assay type: functional, Mus musculus
Outline: (§6)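 EAC-bearing Swiss mice given ip compound in saline/10% propylene glycol, single dose or daily for 7 days, starting 24 h after ip inoculation of 1 × 10⁶ cells. Five mice per dose; vehicle controls. Value is the range (shortest to longest) of survival days in the treated group.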

[11] = Effect on the survival of mice bearing ascites tumor in extremes treated at the dose of 20 mg/kg; assay type: functional, Mus musculus; outline: as §6
[12] = Effect on the survival of mice bearing ascites tumor in extremes treated at the dose of 210 mg/kg; assay type: functional, Mus musculus; outline: as §6
[13] = Effect on the survival of mice bearing ascites tumor in extremes treated at the dose of 30 mg/kg; assay type: functional, Mus musculus; outline: as §6
[14] = Percent inhibition of ascites cell at the dose of 20 mg/kg; assay type: functional; conditions: Mus musculus; outline: as §3
[15] = Percent inhibition of ascitic fluid at the dose of 20 mg/kg; assay type: functional; conditions: Mus musculus; outline: as §3
[16] = Effect on the survival of mice bearing ascites tumor at the dose of 140 mg/kg; assay type: functional, Mus musculus; outline: as §5
L1210 [17] = experiment: (§7) Effect on L1210/0 cells in culture; assay type: functional, cell-based; conditions: Mus musculus; outline: as §2
[18] = Effect on the survival of mice bearing ascites tumor at the dose of 20 mg/kg; assay type: functional, Mus musculus; outline: as §5
CCRF-CEM [19] = experiment: Effect on CCRF-CEM cells (human lymphoblastoid cells) in culture; assay type: functional, cell-based; outline: as §2
[20] = Drug evaluation at the dose of 20 mg/kg by calculating fluid weight; 2/2.5; assay type: functional, Mus musculus; outline: as §3
[21] = Drug evaluation at the dose of 20 mg/kg by counting the average ascites cells number; 100/123; assay type: functional, Mus musculus; outline: as §3
[22] = Effect on the survival of mice bearing ascites tumor in percent controls at the dose of 10 mg/kg; assay type: functional, Mus musculus; outline: as §4
[23] = Effect on the survival of mice bearing ascites tumor at the dose of 70 mg/kg; assay type: functional, Mus musculus; outline: as §5
[24] = Effect on the survival of mice bearing ascites tumor in percent controls at the dose of 70 mg/kg; assay type: functional, Mus musculus; outline: as §4
[25] = Effect on the survival of mice bearing ascites tumor in extremes treated at the dose of 10 mg/kg; assay type: functional, Mus musculus; outline: as §6
[26] = Effect on the survival of mice bearing ascites tumor in extremes treated at the dose of 70 mg/kg; assay type: functional, Mus musculus; outline: as §6
[27] = Effect on the survival of mice bearing ascites tumor at the dose of 10 mg/kg; assay type: functional, Mus musculus; outline: as §5
L1210 [28] = experiment: Effect on L1210/0 cells (mouse leukemia cells) in culture
[29] = Drug evaluation at the dose of 20 mg/kg by counting the average ascites cells number; 59/165; assay type: functional, Mus musculus; outline: as §3
CCRF-CEM [30] = experiment: as §1; assay type: functional, cell-based; conditions: Homo sapiens; remark: listed apart in the source
Outline: (§8)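 CCRF-CEM human lymphoblastoid or L1210/0 mouse leukemia cells incubated with a range of compound concentrations at 37 °C for 48 h; IC50 (μM) taken from cell growth.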

L1210 [31] = experiment: as §7; assay type: functional, cell-based; conditions: Mus musculus; outline: as §8; remark: listed apart in the source

| Structure (SMILES) | Controls [4] | Survival treated [5] | Survival treated [6] | Controls [7] | Controls [8] | Controls [9] | Extremes treated [10] | Extremes treated [11] | Extremes treated [12] | Extremes treated [13] | inhibition in vivo at 20 mg/kg [14] | inhibition in vivo at 20 mg/kg [15] | Survival treated [16] | IC50 (L1210 [17]) | Survival treated [18] | IC50 (CCRF-CEM [19]) | also measured |
| --- | --- | --- | --- | --- | --- | --- | --- | --- | --- | --- | --- | --- | --- | --- | --- | --- | --- |
| O=C(C#Cc1cnc(O)nc1O)c1ccccc1 | 281% | 21.5 | 17.5 | 169% | 165% | 134% | 39 | 23 | 22 | 18 | 76% | 60% | 36.5 | 650 nM | 22 | – | IC50 (CCRF-CEM [1]): 2000 nM; T/C [2]: 0.4; T/C [3]: 0.233 |
| COc1ccc(C(=O)C#Cc2cnc(O)nc2O)cc1 | 127% | 14 | 12 | 164% | 127% | 109% | 15 | 19 | 16 | 13 | 19.1% | 20% | 14 | 2000 nM | 18 | 2300 nM | T/C [20]: 0.8; T/C [21]: 0.813 |
| Cc1ccc(C(=O)C#Cc2cnc(O)nc2O)cc1 | 300% | – | – | 178% | – | – | 35 | 23 | – | – | – | – | 34.5 | – | 20.5 | 2250 nM | Controls [22]: 113%; Survival treated [23]: 30; Controls [24]: 260%; Extremes treated [25]: 14; Extremes treated [26]: 31; Survival treated [27]: 13; IC50 (L1210 [28]): 1900 nM |
| O=C(C#Cc1cnc(O)nc1O)c1ccccc1Cl | 127% | 26.5 | 18.5 | 127% | 204% | 142% | 18 | 17 | 27 | 20 | 64.2% | 37.5% | 16.5 | 2000 nM | 16.5 | 2200 nM | T/C [29]: 0.358 |
| O=c1[nH]cc(F)c(=O)[nH]1 [FLUOROURACIL] | 92% | – | – | 342% | – | – | 14 | 45 | – | – | – | – | 11 | – | 41 | – | IC50 (CCRF-CEM [30]): 2000 nM; IC50 (L1210 [31]): 300 nM |
